In brackets after ≈: the same amount, converted by molar mass. Activity calls are given as the source filed them. The calls are words filed in the database; no cut-off is given here.
How the values were obtained:
[1] = system: Staphylococcus epidermidis; test: Antimicrobial activity against Staphylococcus epidermidis ATCC 12228 after 24 hrs by broth microdilution method; type: functional; details: ATCC 12228, 24 h
How it was run: (§1)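 Broth dilution method. H. influenzae grown in Haemophilus Test Medium, other bacteria in Mueller Hinton Broth. Compounds dissolved in DMSO and diluted in growth medium. Incubated 24 h at 37 °C. MIC is the lowest concentration inhibiting reproduction of the organism. Drug-free tubes served as growth controls, organism-free tubes as purity controls, and solvent-only tubes as controls.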

Escherichia coli [2] = test: Antimicrobial activity against quinolone and penicillin-resistant Escherichia coli after 24 hrs by broth microdilution method; type: functional
How it was run: (§2)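 Broth dilution in Mueller Hinton Broth; compounds dissolved in DMSO and diluted in growth medium. […] Drug-free tubes served as growth controls and organism-free tubes as purity controls, with solvent-only controls included. Ciprofloxacin, levofloxacin, moxifloxacin and gemifloxacin were the reference drugs.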

Bacillus subtilis = test: Antimicrobial activity against Bacillus subtilis ATCC 6633 after 24 hrs by broth microdilution method; type: functional; details: ATCC 6633, 24 h; how it was run: as §1
Pseudomonas aeruginosa [3] = test: Antimicrobial activity against quinolone and penicillin-resistant Pseudomonas aeruginosa after 24 hrs by broth microdilution method; type: functional; how it was run: as §2
Acinetobacter baumannii [4] = test: Antimicrobial activity against Acinetobacter baumannii ATCC 19606 after 24 hrs by broth microdilution method; type: functional; details: ATCC 19606, 24 h; how it was run: as §1
Staphylococcus aureus [5] = test: Antimicrobial activity against quinolone and penicillin-resistant Staphylococcus aureus SAR4790 after 24 hrs by broth microdilution method; type: functional; how it was run: as §2
Pseudomonas aeruginosa [6] = test: Antimicrobial activity against Pseudomonas aeruginosa ATCC 9027 after 24 hrs by broth microdilution method; type: functional; details: ATCC 9027, 24 h; how it was run: as §1
MCF7 = test: Cytotoxicity against human MCF7 cells after 72 hrs by MTT assay; type: functional, cell-based; details: MCF7, 72 h
How it was run: (§3)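 Cells kept in medium with 2 mM glutamine and 10% FBS at 37 °C, 5% CO2. Compounds dissolved in DMSO just before addition (final ≤0.1% v/v; same solvent in controls). After 72 h exposure, viability read by MTT. Triplicates, ≥3 independent experiments. Dose–response fitted with single or double Hill functions; IC50 extrapolated from curves.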

[7] = Cytotoxicity against human HDF after 72 hrs by MTT assay; type: cell-based; how it was run: as §3
A549 = test: Cytotoxicity against human A549 cells after 72 hrs by MTT assay; type: functional, cell-based; details: A549, 72 h; how it was run: as §3
[8] = Inhibition of Escherichia coli DNA topoisomerase-4-mediated decatenation of kinetoplast DNA by electrophoresis
[9] = Inhibition of Escherichia coli DNA gyrase-mediated supercoiling of pBR322 using bromothymol blue by electrophoresis
How it was run: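 E. coli gyrase supercoiling of relaxed pBR322 in 35 mM Tris–HCl pH 7.5, 24 mM KCl, 4 mM MgCl2, 2 mM DTT, 1.8 mM spermidine, 1 mM ATP, 6.5% glycerol, 0.1 mg/mL albumin. Incubated 30 min at 37 °C, stopped with chloroform/isoamyl alcohol, run on 1% agarose and gel-quantitated. IC50 is the concentration halving supercoiling versus drug-free control. ≥3 independent experiments.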

Staphylococcus aureus [10] = test: Antimicrobial activity against quinolone and penicillin-resistant Staphylococcus aureus SAR72 after 24 hrs by broth microdilution method; type: functional; how it was run: as §2
Staphylococcus aureus [11] = test: Antimicrobial activity against Staphylococcus aureus ATCC 6538 after 24 hrs by broth microdilution method; type: functional; details: ATCC 6538, 24 h; how it was run: as §1
Haemophilus influenzae = test: Antimicrobial activity against Haemophilus influenzae ATCC 19418 after 24 hrs by broth microdilution method; type: functional; details: ATCC 19418, 24 h; how it was run: as §1
Escherichia coli [12] = test: Antimicrobial activity against Escherichia coli ATCC 8739 after 24 hrs by broth microdilution method; type: functional; details: ATCC 8739, 24 h; how it was run: as §1
Acinetobacter baumannii [13] = test: Antimicrobial activity against quinolone and penicillin-resistant Acinetobacter baumannii after 24 hrs by broth microdilution method; type: functional; how it was run: as §2
[14] = system: Staphylococcus epidermidis; test: Antimicrobial activity against quinolone and penicillin-resistant Staphylococcus epidermidis SER after 24 hrs by broth microdilution method; type: functional; how it was run: as §2

SMILES	MIC [1]	MIC (Escherichia coli [2])	MIC (Bacillus subtilis)	MIC (Pseudomonas aeruginosa [3])	MIC (Acinetobacter baumannii [4])	MIC (Staphylococcus aureus [5])	MIC (Pseudomonas aeruginosa [6])	IC50 (MCF7)	IC50 [7]	IC50 (A549)	IC50 [8]	IC50 [9]	MIC (Staphylococcus aureus [10])	MIC (Staphylococcus aureus [11])	MIC (Haemophilus influenzae)	MIC (Escherichia coli [12])	MIC (Acinetobacter baumannii [13])	MIC [14]	MIC (Staphylococcus aureus [5]; SAR4790, 24 h)	MIC (Staphylococcus aureus [10]; SAR72, 24 h)
Cc1ccc2c(c1)[nH]c1c2c(F)cc2c(=O)c(C(=O)O)cn(C3CC3)c21	> 100 µg/mL	inactive	0.07 µg/mL (≈ 0.2 µM)	inactive	> 100 µg/mL	inactive	> 100 µg/mL	> 10 µM	> 10 µM	> 10 µM	> 300 µg/mL	3 µg/mL (≈ 8.56 µM)	inactive	> 100 µg/mL	> 100 µg/mL	> 100 µg/mL	inactive	inactive		
O=C(O)c1cn(C2CC2)c2c(cc(F)c3c2[nH]c2ccsc23)c1=O	0.03 µg/mL (≈ 0.0876 µM)	> 100 µg/mL	0.003 µg/mL (≈ 0.00876 µM)	> 100 µg/mL	3 µg/mL (≈ 8.76 µM)		50 µg/mL (≈ 146 µM)	4.4 µM	> 10 µM	6.4 µM	100 µg/mL (≈ 292 µM)	1.1 µg/mL (≈ 3.21 µM)		0.03 µg/mL (≈ 0.0876 µM)	0.015 µg/mL (≈ 0.0438 µM)	1.5 µg/mL (≈ 4.38 µM)	> 100 µg/mL	50 µg/mL (≈ 146 µM)	> 100 µg/mL	12 µg/mL (≈ 35.1 µM)
O=C(O)c1cn(C2CC2)c2c(cc(F)c3c4ccccc4[nH]c32)c1=O	0.15 µg/mL (≈ 0.446 µM)	> 100 µg/mL	0.015 µg/mL (≈ 0.0446 µM)	inactive	12 µg/mL (≈ 35.7 µM)		> 100 µg/mL	3.6 µM	> 10 µM	6.4 µM	35 µg/mL (≈ 104 µM)	1.7 µg/mL (≈ 5.05 µM)		0.3 µg/mL (≈ 0.892 µM)	0.03 µg/mL (≈ 0.0892 µM)	50 µg/mL (≈ 149 µM)	> 100 µg/mL	> 100 µg/mL	> 100 µg/mL	12 µg/mL (≈ 35.7 µM)
COc1ccc2c(c1)[nH]c1c2c(F)cc2c(=O)c(C(=O)O)cn(C3CC3)c21	3 µg/mL (≈ 8.19 µM)	inactive	0.07 µg/mL (≈ 0.191 µM)	inactive	50 µg/mL (≈ 136 µM)		> 100 µg/mL	2.4 µM	> 10 µM	4.9 µM	48 µg/mL (≈ 131 µM)	4.8 µg/mL (≈ 13.1 µM)		3 µg/mL (≈ 8.19 µM)	1.5 µg/mL (≈ 4.09 µM)	> 100 µg/mL	> 100 µg/mL	> 100 µg/mL	> 100 µg/mL	> 100 µg/mL
COc1c(C)cc2c([nH]c3c2c(F)cc2c(=O)c(C(=O)O)cn(C4CC4)c23)c1C	25 µg/mL (≈ 63.4 µM)	inactive	0.07 µg/mL (≈ 0.177 µM)	inactive	> 100 µg/mL		> 100 µg/mL	1.7 µM	> 10 µM	3 µM	31 µg/mL (≈ 78.6 µM)	> 30 µg/mL		6 µg/mL (≈ 15.2 µM)	6 µg/mL (≈ 15.2 µM)	> 100 µg/mL	inactive	> 100 µg/mL	> 100 µg/mL	> 100 µg/mL

From ChEMBL document CHEMBL1212890, “Synthesis and biological evaluation of tetracyclic fluoroquinolones as antibacterial and anticancer agents” (Bioorg Med Chem, 2010)
